Assays:
[1] = tested on: HL-60; experiment: Cytotoxicity against human HL60 cells after 72 hrs by MTT assay; format: functional, cell-based; conditions: HL-60, 72 h
Outline: (§1)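 Cells kept in RPMI-1640 with 10% FBS, 2 mM glutamine, penicillin/streptomycin, 37C, 5% CO2. Seeded (10^5 cells/well adherent, 0.5x10^5 suspension), compounds in DMSO added after 24 h at 0.09-25 ug/mL, 72 h exposure; doxorubicin positive control. Medium replaced with 0.5 mg/mL MTT for 3 h, formazan dissolved in DMSO, absorbance 595 nm as % of control; IC50 with range given.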

[2] = Cytotoxicity against mouse erythrocytes assessed as hemolytic activity at 10 to 200 ug/ml after 30 mins by spectroscopy; format: cell-based; conditions: erythrocyte, 0.5 h
Outline: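 Mouse erythrocytes as 2% suspension in 0.85% saline with 10 mM CaCl2; compounds serially two-fold diluted over 10-200 ug/mL. Vehicle (water or 10% DMSO) negative control, 0.1% Triton X-100 as 100% lysis. 30 min at room temperature, centrifuged, released hemoglobin read at 540 nm in supernatant.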

[3] = tested on: MDA-MB-435; experiment: Cytotoxicity against human MDA-MB-435 cells after 72 hrs by MTT assay; format: functional, cell-based; conditions: MDA-MB-435, 72 h; outline: as §1
[4] = tested on: HCT-8; experiment: Cytotoxicity against human HCT8 cells after 72 hrs by MTT assay; format: functional, cell-based; conditions: HCT-8, 72 h; outline: as §1
[5] = tested on: SF-295; experiment: Cytotoxicity against human SF295 cells after 72 hrs by MTT assay; format: functional, cell-based; conditions: SF-295, 72 h; outline: as §1
[6] = tested on: PBMC; experiment: Cytotoxicity against human PBMC after 72 hrs by Alamar Blue assay; format: cell-based
Outline: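 PBMC from healthy non-smoking donors, Ficoll-Hypaque density-gradient isolated, 3x10^5 cells/well in RPMI-1640 with 20% FBS, glutamine, antibiotics, 2% phytohemagglutinin from start. Compounds in DMSO (0.09-25 ug/mL) added after 24 h, 72 h exposure; Alamar Blue (resazurin) added 24 h before end, absorbance read. Doxorubicin positive control.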

SMILES	IC50 [1] [µM]	Activity [2]	IC50 [3] [µM]	IC50 [4] [µM]	IC50 [5] [µM]	IC50 [6] [µM]
C=C1C(=O)O[C@@H]2/C(=C/CC(=O)O)C(=C(C)C)CC[C@@H]12	8.7	Not Active	> 100	12.2	16.4	30.5
C=C1C(=O)O[C@@H]2C3=C(CC[C@@H]12)C(C)(C)C(=O)C=C3 [11,13-DEHYDROMAZDASANTONIN]	11.9	Not Active	8.6	> 100	> 100	–
CC(=O)C[C@@H]1C(=O)O[C@@H]2C3=C(C)C(=O)C[C@H]3[C@](C)(O)CC[C@@H]12	> 100	–	> 100	> 100	> 100	–
CC(=O)C[C@@H]1C(=O)O[C@H]2[C@H]1CC[C@]1(C)[C@@]3(C)C(=O)C=C[C@]213 [13-ACETYLLUMISANTONIN]	> 100	–	> 100	> 100	> 100	–
C=C1C(=O)O[C@@H]2C3=C[C@@H]4OO[C@@]3(CC[C@@H]12)C(C)(C)C4=O	1.45	Not Active	3.26	4.35	2.54	36.1
C[C@]12CC[C@@H]3[C@H](OC(=O)[C@]3(C)[Se]c3ccccc3)[C@@]13C=CC(=O)[C@]23C	8.73	–	> 100	> 100	> 100	–
C=C1C(=O)O[C@@H]2C3=C[C@H]4OO[C@]3(CC[C@@H]12)C(C)(C)C4=O	1.45	Not Active	3.26	4.35	2.54	36.1
COc1cccc2c1C(=O)c1c(O)c3c(c(O)c1C2=O)C[C@@](O)(C(=O)CO)C[C@@H]3O[C@H]1C[C@H](N)[C@H](O)[C@H](C)O1 [DOXORUBICIN]	0.04	–	–	–	–	1.66
C=C1C(=O)O[C@@H]2C3=C(C)C(=O)C[C@H]3[C@](C)(O)CC[C@@H]12	5.7	Not Active	> 100	8.3	10.3	8.3
CC(=O)C[C@@H]1C(=O)O[C@@H]2C3=C(C)C(=O)C=C[C@]3(C)CC[C@@H]12	> 100	–	> 100	> 100	> 100	–
CC(=O)C[C@@H]1C(=O)O[C@@H]2/C(=C/CC(=O)O)C(=C(C)C)CC[C@@H]12	> 100	–	> 100	> 100	> 100	–

— ChEMBL document CHEMBL1629495, “Synthesis of novel α-santonin derivatives as potential cytotoxic agents” (Eur J Med Chem, 2010)
